# Bioassay records: PubChem BioAssay, Broad Institute
# This is a sample that favours compounds with a hit; in the whole collection about 5.8% have one here.
# KDM4C inh: inhibitors of human demethylase GASC-1 KDM4C | inhibition, % at 12.5 µM | GST-KDM4C 2-372, H3K9me3 peptide, LANCE TR-FRET | 96,000 compounds, 0.15% hits | Q9H3R0;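 active means mean replicate inhibition above about 25%, with at least 55% of replicates also reaching it, limit read from the data, passing the limit was not always enough; inconclusive means only one of those two conditions met; inactive means neither condition met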
#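 System: N-terminal GST-fused human GASC-1 (KDM4C) fragment, residues 2-372; amount: enzyme final amount 10 nM; incubation: reaction 30 min RT, detection step 1 h RT; medium: HEPES buffer, pH 7.5, plus ascorbate; technique: LANCE TR-FRET, Eu antibody, ULight-streptavidin, EDTA, ex 340 nm, em 618/671 nm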
# Pf Dd2 inh: inhibitors of Plasmodium falciparum Dd2 growth; 94,000 compounds, 2.3% hits; AID 1159554; activity change, % at 10 µM; P. falciparum Dd2 growth, SYBR Green, 72 h; stronger effect = lower value; in the data active means activity change below about -80%; inconclusive means no clear call, values can overlap the other calls
# T cruzi growth-1: blocks T. cruzi growth in NIH3T3 culture; T. cruzi beta-gal in NIH3T3, GalScreen luminescence, 90 h; inhibition, % at 8.34 µM; 77,000 compounds, 5.9% hits; AID 624255;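 active means mean inhibition above about 93%, with at least 55% of replicates each passing it, limit read from the data, passing the limit was not always enough; inconclusive means only one of those two conditions holds; inactive means neither condition holds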
# IDH1 mut inh: inhibitors of human IDH1 R132H; O75874; inhibition, % at 10 µM; 70,000 compounds, 0.18% hits; IDH1 R132H reductase, diaphorase/resazurin fluorescence, 60 min; in the data active means inhibition above about 34%; inconclusive means no clear call, values can overlap the other calls; inactive means below about 11%;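 further: 0% = DMSO and 100% = no enzyme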
# Target sequence (O75874 whole entry R132H): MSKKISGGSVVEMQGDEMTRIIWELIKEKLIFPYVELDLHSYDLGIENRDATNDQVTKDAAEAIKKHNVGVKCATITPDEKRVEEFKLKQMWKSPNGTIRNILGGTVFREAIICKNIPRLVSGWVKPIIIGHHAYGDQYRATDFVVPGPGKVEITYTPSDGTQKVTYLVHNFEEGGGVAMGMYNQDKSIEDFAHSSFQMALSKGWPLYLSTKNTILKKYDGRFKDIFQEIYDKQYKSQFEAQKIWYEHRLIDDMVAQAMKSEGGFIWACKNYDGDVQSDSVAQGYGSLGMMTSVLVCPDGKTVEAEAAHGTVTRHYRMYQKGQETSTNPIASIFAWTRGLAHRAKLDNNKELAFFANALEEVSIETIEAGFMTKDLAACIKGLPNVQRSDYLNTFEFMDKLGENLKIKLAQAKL
# T cruzi growth-2: inhibitors of T. cruzi proliferation; shares compounds with T cruzi growth-1; T. cruzi beta-gal in NIH3T3, GalScreen luminescence, 90 h; inhibition, % at 8.35 µM; 5,600 compounds, 72% hits; AID 651739;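 active means mean replicate inhibition above about 95% and at least 55% of replicates individually reaching it, limit read from the data; inconclusive means only one of the two criteria is met; inactive means neither criterion is met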
# T cruzi growth-3: inhibitors of T. cruzi proliferation | 5,600 compounds, 21% hits | AID 651740 | shares compounds with T cruzi growth-1 | inhibition, % at 2.09 µM | T. cruzi beta-gal in NIH3T3, GalScreen luminescence, 90 h;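 active means mean inhibition above about 95%, with at least 55% of replicates also reaching it, limit read from the data; inconclusive means meets just one of the two conditions; inactive means meets neither condition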;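 further: plate controls were neutral control median for no effect and positive control median for full effect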
# NIH3T3 tox: cytotoxicity in mouse NIH/3T3 fibroblasts; shares compounds with T cruzi growth-1; 5,600 compounds, 14% hits; NIH/3T3 viability, CellTiter-Glo ATP luminescence, 90 h; cytotoxicity (signal decrease), % at 8.35 µM;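 active means mean signal decrease across replicates above about 35% based on untreated-well scatter, with enough replicates individually passing, limit read from the data; inconclusive means no rule stated though some were filed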;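 further: 0% = median of neutral control wells and 100% = median of positive control wells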
# NIH3T3 tox 2: cytotoxicity in mouse NIH/3T3 fibroblasts; shares compounds with T cruzi growth-1; NIH/3T3 viability, CellTiter-Glo ATP luminescence, 90 h; inhibition, % at 24.9 µM; 5,600 compounds, 56% hits; AID 651744;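 active means mean loss of cell viability signal at or above a set limit, and enough replicates individually reaching it; inconclusive means meets only the mean limit or only the replicate share; inactive means meets neither condition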;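 further: 0% = median of neutral control wells and 100% = median of positive control wells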
# Numbers without * were called inactive; u = inconclusive; x = not tested or not shown.
SMILES,KDM4C inh,Pf Dd2 inh,T cruzi growth-1,IDH1 mut inh,T cruzi growth-2,T cruzi growth-3,NIH3T3 tox,NIH3T3 tox 2
COc1ccc(NC(=O)N2CCCCN3[C@H](C2)[C@@H](c2ccc(-c4ccccc4C)cc2)[C@@H]3CO)cc1,-1,-26,98*,x,98*,87,24,104*
C[C@H]1CN([C@@H](C)CO)C(=O)c2cc(NC(=O)Nc3ccc(F)cc3)ccc2O[C@H]1CN(C)Cc1ccc(-c2ccccc2)cc1,-2,-5,98*,0,102*,103*,32,103*
Cc1noc(C)c1S(=O)(=O)Nc1ccc2c(c1)C(=O)N([C@H](C)CO)C[C@H](C)[C@H](CN(C)Cc1ccc(C(F)(F)F)cc1)OCCCC[C@H](C)O2,8,-64,101*,x,97*,105*,29,105*
C[C@@H]1CN([C@@H](C)CO)S(=O)(=O)c2ccc(-c3ccncc3)cc2O[C@@H]1CN(C)Cc1ccncc1,1,9,105*,20,100*,68,36*,65*
C[C@H](CO)N1C[C@H](C)[C@H](CN(C)Cc2ccc(Cl)c(Cl)c2)Oc2ccc(NC(=O)Nc3cccc4ccccc34)cc2C1=O,-1,11,-4,0,x,x,x,x
CO[C@H]1CN(C)C(=O)c2ccc(NC(=O)c3ccccc3F)cc2OC[C@@H](C)N(CC2CC2)C[C@@H]1C,0,-25,38,0,x,x,x,x
CCCC#Cc1ccc([C@@H]2[C@@H](CO)N(C(=O)C3CC3)[C@H]2C#N)cc1,2,-14,101*,x,98*,70,-5,36*
N#C[C@H]1[C@H](c2ccc(C#Cc3cccc(F)c3)cc2)[C@H](CO)N1C(=O)C1CCCC1,0,-45,105*,x,102*,77,11,95*
C/C=C/c1cnc2c(c1)C(=O)N([C@H](C)CO)C[C@H](C)[C@@H](CN(C)Cc1ccccc1F)O2,1,-8,x,-1,x,x,x,x
C(=C\c1ccc(C2[C@@H]3CN(Cc4ccccn4)C[C@H]2N3)cc1)/c1ccccc1 (some centres not stated),0,-76,x,x,x,x,x,x
COc1ccc(NC(=O)N2CCCCN3[C@H](CO)[C@H](c4ccc(-c5ccccc5C)cc4)[C@H]3C2)cc1,-2,-43,48,x,x,x,x,x
C[C@@H]1CN([C@@H](C)CO)C(=O)c2cc(C#Cc3ccccc3F)cnc2O[C@@H]1CN(C)S(=O)(=O)c1ccccc1F,-5,-61,98*,-3,95*,80,56*,61*
COc1ccccc1C#Cc1ccc2c(c1)O[C@H](CN(C)Cc1ccccc1)[C@@H](C)CN([C@@H](C)CO)S2(=O)=O,-3,-57,121*,0,99*,111*,11,99*
O=C(C[C@H]1CC[C@H]2[C@@H](COC[C@H](O)CN2Cc2cc(F)ccc2F)O1)N[C@H]1CCN(Cc2ccccc2)C1,0,-75,124*,x,106*,72,-20,-1
CNC(=O)C[C@@H]1CC[C@@H]2[C@@H](COc3ccc(NC(=O)c4cc(F)cc(F)c4)cc3C(=O)N2C)O1,2,-1,-67,x,x,x,x,x
C[C@@H]1CN([C@H](C)CO)C(=O)c2cccc(NC(=O)Nc3ccc(C(F)(F)F)cc3)c2O[C@@H]1CN(C)Cc1ccc(-c2ccccc2)cc1,-3,-38,u,0,110*,74,14,103*
CC(C)NC(=O)N1CCCCN2[C@H](C1)[C@H](c1ccc(C#Cc3ccccc3)cc1)[C@@H]2CO,-1,13,82,x,x,x,x,x
C[C@@H]1CN([C@H](C)CO)C(=O)Cc2cc(NC(=O)Nc3ccc4c(c3)OCO4)ccc2O[C@H]1CN(C)Cc1ccc(Oc2ccccc2)cc1,11,9,u,-1,113*,69,29,31*
COc1ccccc1C#Cc1ccc2c(c1)O[C@@H](CN(C)Cc1cccnc1)[C@@H](C)CN([C@@H](C)CO)S2(=O)=O,0,-37,x,0,x,x,x,x
COc1cccc(S(=O)(=O)N2CCCCN3[C@H](CO)[C@@H](c4ccc(C#CC5CC5)cc4)[C@@H]3C2)c1,-1,3,u,x,107*,100*,11,22
C[C@@H]1CN([C@H](C)CO)C(=O)c2cc(C#Cc3ccccc3)cnc2O[C@@H]1CN(C)C(=O)c1ccccc1F,0,-59,-97,x,x,x,x,x
COCC(=O)N(C)C[C@@H]1Oc2ncc(-c3ccccc3C)cc2C(=O)N([C@H](C)CO)C[C@H]1C,1,28,-12,0,x,x,x,x
C[C@@H]1CCCCO[C@H](CN(C)C(=O)c2ccccc2)[C@@H](C)CN([C@H](C)CO)C(=O)c2cc(NS(=O)(=O)c3ccc(Cl)cc3)ccc2O1,2,-42,-34,-4,x,x,x,x
COc1ccc(NC(=O)N(C)C[C@@H]2OCCCC[C@H](C)Oc3ccc(NC(=O)Nc4ccc(F)cc4)cc3C(=O)N([C@@H](C)CO)C[C@@H]2C)cc1,-3,-11,101*,x,107*,39,15,0
O=C(Nc1ccc(F)cc1)N1CC(=O)N2[C@H](C1)[C@H](c1ccc(C#Cc3ccc(F)cc3)cc1)[C@@H]2CO,-1,-26,x,x,x,x,x,x
COc1ccccc1-c1ccc([C@H]2[C@@H](CO)N3CCCCN(C(=O)NC4CCCC4)C[C@@H]23)cc1,0,25,100*,x,109*,81,-11,34*
COC(=O)c1c(NC(=S)Nc2cc3oc4ccccc4c3cc2OC)sc2c1CCCC2,x,x,x,0,x,x,x,x
O=C(Nc1ccc(F)cc1)N1C[C@@H]2[C@H](c3ccccc31)[C@@H](CO)N2Cc1ccccc1Cl,0,-11,-32,x,x,x,x,x
C[C@H](CO)N1C[C@H](C)[C@@H](CN(C)C(=O)Nc2cccc(C(F)(F)F)c2)OCc2ccccc2-c2ccccc2C1=O,2,-65,51,0,x,x,x,x
C[C@H]1CCCCO[C@H](CN(C)S(=O)(=O)c2ccc(F)cc2)[C@@H](C)CN([C@@H](C)CO)C(=O)c2cc(NS(=O)(=O)c3ccc(Cl)cc3)ccc2O1,-1,-67,99*,-1,98*,94,2,-9
